Each block holds one molecule with its values, some of them ahead of it. Calls of active or inactive are those of the source. No cut-off for these calls is given here.
Key:
[1] = molecular target: T1, Glutathione S-transferase A1 (Homo sapiens, UniProt P08263); assay: Drug level in phosphate buffer assessed as GSTA1 (unknown origin)-mediated compound formation from nitric oxide release pathway treated with (Z)-1-(2-cyano-5-(4-(methylamino)benzoyloxy)-4-nitrophenoxy)-3,3-dimethyltriaz-1-ene 2-oxide at 1 uM at pH 7.4 at 37 degC after 30 mins by LC-MS/MS analysis in presence of GSH; format: ADME; conditions: pH 7.4, 0.5 h
T1 sequence (P08263 whole entry): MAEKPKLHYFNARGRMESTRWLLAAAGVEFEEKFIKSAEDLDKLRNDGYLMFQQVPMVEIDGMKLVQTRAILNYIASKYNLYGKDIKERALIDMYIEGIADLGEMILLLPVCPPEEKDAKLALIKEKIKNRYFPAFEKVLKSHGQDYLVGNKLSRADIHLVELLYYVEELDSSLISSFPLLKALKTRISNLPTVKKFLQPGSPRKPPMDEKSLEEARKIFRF
Procedure, shortened: (§1)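 Products analysed by LC–MS. The ratio is the NO-release-pathway product over the NO-retained-pathway phenolic product.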

[2] = Drug level in phosphate buffer treated with (Z)-1-(2-cyano-5-(4-(methylamino)benzoyloxy)-4-nitrophenoxy)-3,3-dimethyltriaz-1-ene 2-oxide at 1 uM at pH 7.4 at 37 degC after 30 secs by LC-MS analysis in presence of GSH; format: physicochemical; conditions: pH 7.4, 0.5 min
[3] = Drug level in phosphate buffer treated with (Z)-1-(4-cyano-5-(4-(methylamino)benzoyloxy)-2-nitrophenoxy)-3,3-dimethyltriaz-1-ene 2-oxide at 1 uM at pH 7.4 at 37 degC after 30 secs by LC-MS analysis in presence of GSH; format: physicochemical; conditions: pH 7.4, 0.5 min
[4] = Drug level in phosphate buffer treated with (Z)-3,3-dimethyl-1-(5-(4-(methylamino)benzoyloxy)-2,4-dinitrophenoxy)triaz-1-ene 2-oxide at 1 uM at pH 7.4 at 37 degC after 1 to 30 mins by LC/MS-MS analysis; format: physicochemical; conditions: pH 7.4, 1 µM
[5] = Drug level in phosphate buffer treated with (Z)-1-(4-cyano-5-(4-(methylamino)benzoyloxy)-2-nitrophenoxy)-3,3-dimethyltriaz-1-ene 2-oxide at 1 uM at pH 7.4 at 37 degC measured for 30 mins by LC-MS/MS analysis in presence of GSH; format: physicochemical; conditions: pH 7.4, 0.5 h
[6] = Stability of the compound in phosphate buffer assessed as first-order initial rate constant for hydrolysis at pH 7.4 at 25 degC by HPLC trapping method; format: physicochemical
[7] = Stability of the compound in phosphate buffer assessed as first-order initial rate constant for hydrolysis at pH 7.4 at 37 degC by HPLC trapping method; format: physicochemical
[8] = Stability of the compound in phosphate buffer assessed as pseudo-first order rate constant at pH 7.4 at 37 degC by HPLC trapping method in presence of GSH; format: physicochemical
[9] = molecular target: T2, Glutathione S-transferase P (Homo sapiens, UniProt P09211); assay: Prodrug conversion in phosphate buffer assessed as GSTP1 (unknown origin)-mediated nitric oxide release at 1 uM at pH 7.4 at 37 degC after 1 to 30 mins by LC/MS-MS analysis; format: ADME; conditions: pH 7.4, 1 µM
T2 sequence (P09211 whole entry): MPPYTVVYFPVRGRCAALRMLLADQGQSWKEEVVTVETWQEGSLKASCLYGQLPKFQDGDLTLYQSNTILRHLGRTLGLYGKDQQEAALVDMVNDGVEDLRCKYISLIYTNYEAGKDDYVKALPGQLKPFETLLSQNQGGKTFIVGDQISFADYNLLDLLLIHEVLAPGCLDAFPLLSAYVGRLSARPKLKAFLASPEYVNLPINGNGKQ
Procedure, shortened: (§2)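 Test compound at 1 µM reacted with 4 mM GSH containing 4 nM GSTP1 in 0.1 M phosphate, pH 7.4, at 37 °C. Products identified by LC–MS traces taken at 60 s and 30 min.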

[10] = molecular target: T2, Glutathione S-transferase P; assay: Drug metabolism in phosphate buffer assessed as formation of GSTP1 (unknown origin)-mediated (Z)-1-(5-((R)-2-((S)-4-amino-4-carboxybutanamido)-3-(carboxymethylamino)-3-oxopropylthio)-2-cyano-4-nitrophenoxy)-3,3-dimethyltriaz-1-ene 2-oxide at 1 uM at pH 7.4 at 37 degC after 5 to 30 mins by LC-MS/MS analysis in presence of GSH; format: ADME; conditions: pH 7.4, 1 µM; procedure, shortened: as §2
[11] = molecular target: T1, Glutathione S-transferase A1; assay: Drug metabolism in phosphate buffer assessed as ratio of GSTA1 (unknown origin)-mediated (S)-2-amino-5-((R)-1-(carboxymethylamino)-3-(2-cyano-5-hydroxy-4-nitrophenylthio)-1-oxopropan-2-ylamino)-5-oxopentanoic acid formation from nitric oxide release pathway to GSTA1 (unknown origin)-mediated (Z)-1-(2-cyano-5-hydroxy-4-nitrophenoxy)-3,3-dimethyltriaz-1-ene 2-oxide formation from nitric oxide retained pathway at 1 uM at pH 7.4 at 37 degC after 30 mins by LC-MS/MS analysis in presence of GSH; format: ADME; conditions: pH 7.4, 0.5 h; procedure, shortened: as §1
HL-60 [12] = assay: Cytotoxicity against human HL60 cells assessed as growth inhibition after 72 hrs by MTT assay; format: functional, cell-based; conditions: HL-60, 72 h
Procedure, shortened: (§3)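 HL-60 and U937 cells from ATCC, grown per supplier protocol, seeded and exposed to increasing concentrations for 72 h. Viability was read with a Promega assay run per the manufacturer's protocol. Six repeats per concentration, three independent experiments. IC50 derived by curve fitting.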

U-937 = assay: Cytotoxicity against human U937 cells assessed as growth inhibition after 72 hrs by MTT assay; format: functional, cell-based; conditions: U-937, 72 h; procedure, shortened: as §3
HL-60 [13] = assay: Induction of apoptosis in human HL60 cells assessed as activation of caspase 8 at >10 uM after 24 hrs by Western blot analysis; format: functional, cell-based
HL-60 [14] = assay: Induction of apoptosis in human HL60 cells assessed as activation of caspase 7 at >10 uM after 24 hrs by Western blot analysis; format: functional, cell-based
HL-60 [15] = assay: Induction of apoptosis in human HL60 cells assessed as cleavage of PARP at >10 uM after 24 hrs by Western blot analysis; format: functional, cell-based
HL-60 [16] = assay: Induction of SAPK/JNK phosphorylation in human HL-60 cells at 5 to 20 uM after 24 hrs by Western blot analysis
[17] = Drug level in phosphate buffer treated with (Z)-3,3-dimethyl-1-(5-(4-(methylamino)benzoyloxy)-2,4-dinitrophenoxy)triaz-1-ene 2-oxide at 1 uM at pH 7.4 at 37 degC by HPLC trapping method in presence of GSH; format: physicochemical; conditions: pH 7.4, 1 µM
[18] = Half life of the compound in phosphate buffer at 1 uM at pH 7.4 at 25 degC by HPLC trapping method; format: ADME
Procedure, shortened: (§4)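 Hydrolysis of compound at 1 µM final in 0.1 M phosphate buffer, pH 7.4, with 0.1% DMSO, run separately at 25 °C and 37 °C. Decomposition followed by HPLC, with products confirmed by LC–MS/MS. First-order rate constants were derived by initial-rate analysis.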

[19] = Half life of the compound in phosphate buffer at 1 uM at pH 7.4 at 37 degC by HPLC trapping method; format: ADME; procedure, shortened: as §4
[20] = molecular target: T1, Glutathione S-transferase A1; assay: Drug metabolism in phosphate buffer assessed as ratio of GSTA1 (unknown origin)-mediated (S)-2-amino-5-((R)-1-(carboxymethylamino)-3-(5-hydroxy-2,4-dinitrophenylthio)-1-oxopropan-2-ylamino)-5-oxopentanoic acid formation from nitric oxide release pathway to GSTA1 (unknown origin)-mediated (Z)-1-(5-hydroxy-2,4-dinitrophenoxy)-3,3-dimethyltriaz-1-ene 2-oxide formation from nitric oxide retained pathway at 1 uM at pH 7.4 at 37 degC after 30 mins by LC-MS/MS analysis in presence of GSH; format: ADME; conditions: pH 7.4, 0.5 h
Procedure, shortened: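 GSTA1 (4 nM)-catalysed reaction of 1 µM compound with 4 mM GSH in 0.1 M phosphate buffer, pH 7.4, 37 °C. Products analysed by LC–MS. Value is the ratio of the NO-release-pathway product to the NO-retained-pathway phenol product.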

[21] = molecular target: T1, Glutathione S-transferase A1; assay: Drug level in phosphate buffer assessed as GSTA1 (unknown origin)-mediated compound formation from nitric oxide release pathway treated with (Z)-3,3-dimethyl-1-(5-(4-(methylamino)benzoyloxy)-2,4-dinitrophenoxy)triaz-1-ene 2-oxide at 1 uM at pH 7.4 at 37 degC after 30 mins by LC-MS/MS analysis in presence of GSH; format: ADME; conditions: pH 7.4, 0.5 h; procedure, shortened: as §1
[22] = molecular target: T1, Glutathione S-transferase A1; assay: Drug level in phosphate buffer assessed as GSTA1 (unknown origin)-mediated compound formation from nitric oxide release pathway treated with (Z)-1-(4-cyano-5-(4-(methylamino)benzoyloxy)-2-nitrophenoxy)-3,3-dimethyltriaz-1-ene 2-oxide at 1 uM at pH 7.4 at 37 degC after 30 mins by LC-MS/MS analysis in presence of GSH; format: ADME; conditions: pH 7.4, 0.5 h; procedure, shortened: as §1

Drug metabolism [1]: metabolite_detected
Structure (SMILES): N#Cc1cc([N+](=O)[O-])c(O)cc1SC[C@H](NC(=O)CC[C@H](N)C(=O)O)C(=O)NCC(=O)O

Drug metabolism [2]: metabolite_detected
Drug metabolism [3]: metabolite_detected
Drug metabolism [4]: metabolite_detected
Drug metabolism [5]: metabolite_detected
Structure (SMILES): CNc1ccc(C(=O)SC[C@H](NC(=O)CC[C@H](N)C(=O)O)C(=O)NCC(=O)O)cc1

K [6]: 3.3 ×10⁻⁵ /s
K [7]: 2.1 ×10⁻⁴ /s
K [8]: 2.1 ×10⁻³ /s
Drug metabolism [9]: metabolite_detected
Drug metabolism [10]: metabolite_detected
Ratio [11]: 1
Structure (SMILES): CNc1ccc(C(=O)Oc2cc(O/N=[N+](\[O-])N(C)C)c(C#N)cc2[N+](=O)[O-])cc1
IC50 (HL-60 [12]): 20 µM
IC50 (U-937): 15 µM
Activity (HL-60 [13]): Active
Activity (HL-60 [14]): Active
Activity (HL-60 [15]): Active
Activity (HL-60 [16]): Active

Drug metabolism [4]: metabolite_detected
Structure (SMILES): N[C@@H](CCC(=O)N[C@@H](CSc1cc(SC[C@H](NC(=O)CC[C@H](N)C(=O)O)C(=O)NCC(=O)O)c([N+](=O)[O-])cc1[N+](=O)[O-])C(=O)NCC(=O)O)C(=O)O

Drug metabolism [17]: metabolite_detected
Structure (SMILES): CN(C)/[N+]([O-])=N/Oc1cc(SC[C@H](NC(=O)CC[C@H](N)C(=O)O)C(=O)NCC(=O)O)c([N+](=O)[O-])cc1[N+](=O)[O-]

Structure (SMILES): CNc1ccc(C(=O)Oc2cc(O/N=[N+](\[O-])N(C)C)c([N+](=O)[O-])cc2[N+](=O)[O-])cc1
half-life at 1 µM [18]: 120 min
half-life at 1 µM [19]: 20 min
K [6]: 9.6 ×10⁻⁵ /s
K [7]: 5.7 ×10⁻⁴ /s
K [8]: 11.8 ×10⁻³ /s
Drug metabolism [9]: metabolite_detected
Ratio [20]: 3

Drug metabolism [4]: metabolite_detected
Drug metabolism [21]: metabolite_detected
Structure (SMILES): N[C@@H](CCC(=O)N[C@@H](CSc1cc(O)c([N+](=O)[O-])cc1[N+](=O)[O-])C(=O)NCC(=O)O)C(=O)O

Drug metabolism [5]: metabolite_detected
Drug metabolism [22]: metabolite_detected
Structure (SMILES): N#Cc1cc([N+](=O)[O-])c(SC[C@H](NC(=O)CC[C@H](N)C(=O)O)C(=O)NCC(=O)O)cc1O
